Values joined by “and” are separate entries in the source; they are usually repeats but may differ in a detail not shown here. Identical values can stand only once. Values belong to the compound of their own block, whether it stands above or below them.
How the values were obtained:
procaspase-3 D3A = target: T1, procaspase-3 D3A (Homo sapiens, UniProt P42574, D175A/D28A/D9A); experiment: Procaspase-3 activation; type: biochemical; details: 50 µM compound; for Incubation time to maximal activity: procaspase-3 7.5 µM, zinc 10 µM
T1 sequence (P42574 1-277 D9A/D28A/D175A): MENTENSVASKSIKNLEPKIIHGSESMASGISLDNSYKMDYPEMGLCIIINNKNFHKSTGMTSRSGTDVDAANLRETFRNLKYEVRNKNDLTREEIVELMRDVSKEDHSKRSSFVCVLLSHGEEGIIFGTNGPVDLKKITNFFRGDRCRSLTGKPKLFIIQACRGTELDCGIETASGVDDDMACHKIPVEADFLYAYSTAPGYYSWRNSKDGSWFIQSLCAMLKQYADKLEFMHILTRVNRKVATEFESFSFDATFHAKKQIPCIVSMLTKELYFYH
Method in brief: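 Zinc-free uncleavable procaspase-3 (D9A/D28A/D175A), recombinantly expressed, at 7.5 µM in Chelex-treated 50 mM Hepes, 300 mM NaCl. Incubated with 10 µM ZnSO4. Basal activity read with 200 µM Ac-DEVD-pNA at 405 nm. Vehicle or test compound then added to 50 µM final and activity re-read every 20 min. Activity was taken from the slope and normalised to a zinc-free sample (100%) and DMSO (0%), n=3.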

[1] = Pharmacokinetics in mice after tail vein injection; type: in vivo, C57/BL6 mice
[2] = Pharmacokinetics in healthy research dogs, single IV dose; type: in vivo; details: 25 mg/kg IV; individual dogs Hound A-D
17–71 = experiment: Cytotoxicity, MTS cell viability assay; type: cell-based; details: read-out: 72 hour IC50, 17–71 dog lymphoma, exposure 72 h
EL-4 = experiment: Cytotoxicity, sulforhodamine B assay; type: cell-based; details: read-out: 72 hour IC50; EL-4 mouse lymphoma; exposure 72 h
MDA-MB-231 = experiment: Cytotoxicity, sulforhodamine B assay; type: cell-based; details: read-out: 72 hour IC50; MDA-MB-231 human breast; exposure 72 h
U-937 = experiment: Cytotoxicity, sulforhodamine B assay; type: cell-based, Human; details: read-out: 72 hour IC50, exposure time 72 h
OSW = experiment: Cytotoxicity, sulforhodamine B assay; type: cell-based; details: read-out: 72 hour IC50; OSW dog lymphoma; exposure 72 h
HeLa = experiment: Cytotoxicity, sulforhodamine B assay; type: cell-based; details: read-out: 72 hour IC50; HeLa human cervical; exposure 72 h
healthy dog = experiment: Toxicity of intravenous PAC-1 in a healthy dog; type: in vivo; details: 25 mg/kg as a 5-minute intravenous infusion; transient, not life-limiting
[3] = read-out: Kd of PAC-1:Zn^2+; cited from earlier work
C57/BL6 mice [4] = experiment: Toxicity determination in mice after tail vein injection
Jurkat = experiment: Cytotoxicity, sulforhodamine B assay; type: cell-based; details: read-out: 72 hour IC50; Jurkat human leukemia; exposure 72 h
SK-Mel-5 = experiment: Cytotoxicity, sulforhodamine B assay; type: cell-based; details: read-out: 72 hour IC50; SK-Mel-5 human melanoma; exposure 72 h
GL-1 = experiment: Cytotoxicity, sulforhodamine B assay; type: cell-based; details: read-out: 72 hour IC50; GL-1 dog lymphoma; exposure 72 h
C57/BL6 mice [5] = details: mouse, in vivo

Incubation time to maximal activity (procaspase-3 D3A): 5 min
MRT [2]: 1.27 h and 1.40 h and 1.10 h and 1.29 h
Tmax [2]: 0.17 h
SMILES: C=CCc1cccc(C=NNC(=O)CN2CCN(Cc3ccc(S(N)(=O)=O)cc3)CC2)c1O [S-PAC-1]
Enhancement of enzymatic activity of the proenzyme (procaspase-3 D3A; procaspase-3 D3A 7.5 µM, ZnSO4 10 µM): enhances the enzymatic activity of the proenzyme by relief of zinc-mediated inhibition, although to a lesser degree than PAC-1
Peak plasma levels ([1]; 350 mg/kg tail vein injection, without signs of neurotoxicity): ~ 3500 µM
AUMC0-inf [2]: 93.63 h*h*ug/ml and 104.77 h*h*ug/ml and 90.48 h*h*ug/ml and 101.78 h*h*ug/ml
Cls [2]: 5.67 mL/min/kg and 5.58 mL/min/kg and 5.07 mL/min/kg and 5.28 mL/min/kg
Vss [2]: 0.4325 L/kg and 0.4708 L/kg and 0.3348 L/kg and 0.41 L/kg

Incubation time to maximal activity (procaspase-3 D3A): 5 min
Peak plasma concentration ([1]; 20 mg/kg tail vein injection): ~ 50 µM
SMILES: C=CCc1cccc(/C=N/NC(=O)CN2CCN(Cc3ccccc3)CC2)c1O [PAC-1]
IC50 (17–71): 2.5 ± 0.9 µM
IC50 (EL-4): 3.8 ± 0.9 µM
IC50 (MDA-MB-231): 9.9 ± 1 µM
IC50 (U-937): 9.3 ± 0.5 µM
IC50 (OSW): 8.6 ± 1.3 µM
IC50 (HeLa): 15.5 ± 3.8 µM
Neurotoxicity in one healthy dog (healthy dog): grand mal seizure activity
Kd [3]: 0.052 ± 0.002 µM
Resolution of neurotoxicity (C57/BL6 mice [4]; in HPβCD via tail vein injection): ≤ 2 h
Dose at which significant neurological symptoms first appear (C57/BL6 mice [4]; tail vein injection): 20 mg/kg
Dose where acute neurological symptoms are present (C57/BL6 mice [4]; tail vein injection): 50 mg/kg
IC50 (Jurkat): 5.7 ± 2.8 µM
IC50 (SK-Mel-5): 11.5 ± 3.6 µM
IC50 (GL-1): 4.9 ± 0.3 µM
Onset of neurotoxicity after drug administration (C57/BL6 mice [5]): ≤ 5 min

Source: PMC3113694 (Cancer research, 2010)
